Screens deposited in PubChem by several laboratories.
Calb FLC = C. albicans growth modulation with fluconazole. C. albicans CaCi-2 (fluconazole-resistant clinical isolate) + fluconazole, Alamar Blue growth, 48 h. growth inhibition, % (no concentration beside the values). actives 0.57% (n = 300,000). AID 1979;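 active = growth inhibition above about 58% in most replicates, limit read from the data, passing the limit was not always enough; inconclusive = exactly half the replicates above a set limit; inactive = most replicates below a set limit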;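 also: all wells also contain fluconazole at 8 µg/ml as a sub-toxic cotreatment; 0% = median of DMSO wells and 100% = median of geldanamycin control wells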
CSC inhib = blocks cancer stem cells; actives 1.1% (n = 300,000); inhibition, % at 7.5 µM; cancer stem cell-like cells viability, luminescence; in the data active = inhibition above about 75%; inconclusive = no clear call, values can overlap the other calls; tested in HMLE shEcad cells
Beta cell apopt = blocks beta cell apoptosis; actives 0.8% (n = 300,000); protection from apoptosis, % (test concentration not listed); INS-1E cytokine-induced death, ATP luminescence, 48 h; percent of positive-control rescue, neutral wells zero;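 active = Every replicate reaches about 75%, or at least half do and their mean reaches it too, limit read from the data; inconclusive = At least half of replicates reach the limit but their mean does not; inactive = Under half of replicates reach the limit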;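 also: 0% = cytokine-treated negative control wells and 100% = positive control rescue; higher means more ATP so stronger rescue from cytokine killing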
T cruzi inh = blocks replication of Trypanosoma cruzi | T. cruzi beta-gal in NIH3T3, luminescence, 90 h | inhibition, % (test concentration not listed) | actives 1.4% (n = 300,000) | AID 1885;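 active = mean inhibition across valid replicates above about 55%, limit read from the data; inconclusive = mean below that limit but half or more replicates reach it; inactive = mean below it, under half of replicates reach it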;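 also: signal also drops with host cell toxicity which is not excluded here; 0% = plate median of DMSO wells and 100% = zero luminescence signal; higher percent means less beta-gal luminescence so fewer parasites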
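assay system = mouse NIH/3T3 fibroblasts infected with β-gal-expressing T. cruzi Tulahuen C4 | input = 5,000 NIH/3T3 host cells per well | buffer or medium = DMEM plus 2% FBS | timing = 3 h host attachment, then at least 90 h co-culture | measured by = GalScreen luminescence, 60 min | evaluation = luminescence reflecting intracellular parasite burden, expressed as percent inhibition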
Mdm2 MdmX PPI = human Mdm2/MdmX binding inhibition. actives 3% (n = 330,000). SaOS-2 split-luciferase Mdm2/MdmX complementation, luminescence. inhibition, % at 8 µM. O15151+Q00987;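 active = inhibition of at least 50% at 8 µM in the primary screen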
Target sequence (O15151 whole entry, looked up): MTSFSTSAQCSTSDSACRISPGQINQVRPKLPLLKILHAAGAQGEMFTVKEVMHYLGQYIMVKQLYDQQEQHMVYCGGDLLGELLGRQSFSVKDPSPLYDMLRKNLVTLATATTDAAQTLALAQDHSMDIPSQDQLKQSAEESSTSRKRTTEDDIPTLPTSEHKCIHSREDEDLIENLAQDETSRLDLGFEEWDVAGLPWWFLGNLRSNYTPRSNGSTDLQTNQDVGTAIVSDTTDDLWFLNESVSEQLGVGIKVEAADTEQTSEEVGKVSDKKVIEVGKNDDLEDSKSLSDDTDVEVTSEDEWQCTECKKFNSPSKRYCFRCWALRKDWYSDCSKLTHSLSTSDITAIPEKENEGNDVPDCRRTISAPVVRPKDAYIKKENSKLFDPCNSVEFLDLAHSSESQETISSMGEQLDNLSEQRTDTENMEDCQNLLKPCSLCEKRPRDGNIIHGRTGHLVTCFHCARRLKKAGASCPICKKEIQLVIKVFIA
Target sequence (Q00987 whole entry, looked up): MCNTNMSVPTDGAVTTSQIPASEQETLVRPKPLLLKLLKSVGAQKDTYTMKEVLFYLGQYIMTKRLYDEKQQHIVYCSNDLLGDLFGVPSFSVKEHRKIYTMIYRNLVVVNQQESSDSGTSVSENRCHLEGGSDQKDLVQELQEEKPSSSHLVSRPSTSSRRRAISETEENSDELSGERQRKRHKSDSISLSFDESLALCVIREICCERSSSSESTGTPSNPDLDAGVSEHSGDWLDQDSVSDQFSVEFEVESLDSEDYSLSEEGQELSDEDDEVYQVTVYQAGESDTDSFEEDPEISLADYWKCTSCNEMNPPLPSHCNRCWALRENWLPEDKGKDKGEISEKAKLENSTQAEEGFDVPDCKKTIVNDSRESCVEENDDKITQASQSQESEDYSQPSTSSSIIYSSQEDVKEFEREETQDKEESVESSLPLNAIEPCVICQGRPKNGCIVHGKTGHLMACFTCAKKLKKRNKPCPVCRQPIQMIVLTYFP
SKKanGAS inh = blocks kanamycin growth of S. pyogenes SKKanGAS strain; inhibition, % at 7.5 µM; BacTiter-Glo, 6 h; AID 1662; actives 1.3% (n = 300,000);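 active = mean replicate score, as percent of positive control median, at least 50; inconclusive = mean below 50 but one replicate at or above 50; inactive = mean and every replicate below 50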;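 also: strain carries kanamycin resistance gene driven by streptokinase promoter and grows in 40 µg/ml kanamycin; loss of luminescence reflects streptokinase promoter inhibition or plain growth inhibition; 0% = median of DMSO wells and 100% = positive control at its reference dose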
An asterisk follows results filed as active; ? = inconclusive; nt = no result shown. The list is not random: actives were taken first. Their share in the collection is about 5.7%.

SMILES	Calb FLC	CSC inhib	Beta cell apopt	T cruzi inh	Mdm2 MdmX PPI	SKKanGAS inh
COc1ccc(S(=O)(=O)Nc2cc3c4c(oc3c3ccccc23)CC(C)(C)CC4=O)cc1	49	-7	-3	38	25	53*
O=C(Nc1ccc(Cn2cccn2)cc1)c1ccc(COc2cccc(Br)c2)cc1	0	99*	-2	14	-41	16
CCOC(=O)N1CCN(Cc2nc3cc(NC(=O)c4ccco4)ccc3n2C)CC1	-7	20	5	-8	3	-2
O=C(NCCO)C(=O)Nc1cc2c3c(c1)CC(=O)N3CCC2	-15	10	-1	-22	-52	1
COc1ccc(OCCSc2ncc(CO)n2C)cc1	-18	-10	1	-3	36	2
COc1cc(CN2CCN(c3cccc(Cl)c3)CC2)cc(OC)c1OC	-4	93*	2	-17	43	6
Cc1onc(-c2ccccc2)c1C(=O)NC(=S)NNC(=O)c1ccncc1	2	-2	-5	-9	24	35
CC1=C(C(=O)N2CCc3ccccc32)C2(CCC(C)CC2)OC1=O (stereo not given)	-16	-4	-4	60*	1	nt
CC1CCN(C(=O)c2ccc3c(c2NCCO)C(=O)c2ccccc2C3=O)CC1	11	10	15	23	42	12
O=C(O)c1ccc2c(c1)[C@@H]1C=CC[C@@H]1[C@H](c1ccccn1)N2	110*	-26	-9	-3	5	12
Cc1cccc(/C(N)=N/OC(=O)Cc2cccs2)c1	-13	1	-2	-3	-18	15
O=S(=O)(c1cccs1)N1CCN(CC(O)COc2cc(Cl)ccc2Cl)CC1 (stereo not given)	nt	22	83*	nt	15	nt
CC(C)CN(CC(C)C)C(=O)CN1C(=O)NC2(CCCc3ccccc32)C1=O (stereo not given)	4	-8	13	-2	-4	1
CC(C)(C)N(Cc1ccccc1)C(=O)c1cc2ccccc2o1	-4	78*	0	20	5	13
S=C(Nc1ccc(Oc2ccccc2)cc1)NC1CCCCC1	0	-6	-1	-31	47	54*
CN(C(=O)COC(=O)/C=C/c1cccs1)C1CCCCC1	nt	2	0	nt	-25	nt
C/C(=N\NC(=O)CCC(=O)Nc1ccc(C)c(C)c1)C1CC1	123*	-2	-5	nt	-3	nt
COc1ccc(Cc2nc3ccc(C(=O)NC4CCOC4)cc3o2)cc1 (stereo not given)	-12	21	-2	-8	4	-12
COc1cc(OC)cc(-c2nnc(Nc3nc4c(F)cccc4s3)o2)c1	115*	-4	18	-23	41	-16
O=C1c2ccc3c4c(ccc(c24)C(=O)N1NC(=O)C(F)(F)F)CC3	-3	-3	-3	-21	24	1
O=C(c1ccco1)N1CCN(c2ncnc3c(-c4ccccc4)nsc23)CC1	89*	4	6	8	-139	15
COc1ccc(C(=O)Nc2cccc(C(=O)N/N=C/c3ccc(OC)cc3OC)c2)cc1	21	nt	-2	-8	16	6
Cc1ccc(C(=O)NC(=S)Nc2ccc(Oc3ccc(Cl)cc3)cc2)cc1	7	31	-2	65*	5	-3
COCCN(C(=O)CCC(=O)Nc1cc(C)on1)C(C(=O)NC1CCCC1)c1ccccc1C (stereo not given)	6	-10	-19	2	-20	-3
O=c1[nH]c(-c2ccccn2)nc2sc(-c3ccccc3)cc12	-21	nt	nt	55*	nt	96*
SMILES	Calb FLC	CSC inhib	Beta cell apopt	T cruzi inh	Mdm2 MdmX PPI	SKKanGAS inh
CC(=O)N1CCN(C(c2ccccc2)c2ccccc2)CC1	2	nt	nt	nt	-1	-6
COc1ccc(-c2cc(C(=O)N(C)CCc3ccc(OC)c(OC)c3)c3ccccc3n2)cc1	-2	-14	-1	12	14	0
Cc1ccc(S(=O)(=O)N(CC(=O)Nc2ccc(Cl)c([N+](=O)[O-])c2)C2CCCCC2)cc1	-5	22	42	59*	39	28
CC(=O)Oc1ccccc1-c1nc(/C=C/c2ccccc2)no1	6	nt	nt	7	-94	3
O=C(O)CSc1cccc[n+]1[O-]	-12	-14	-11	-1	-10	5
CCOC(=O)c1sc2nc(Cc3ccc(Cl)cc3)[nH]c(=S)c2c1C	-6	-1	10	-3	1	58*
Cc1nc2ccc(NC(=O)COc3ccccc3)cc2s1	108*	nt	nt	nt	nt	nt
CCN(CC)CCCNC(=O)c1nn2c(C(F)(F)F)cc(-c3ccccc3)nc2c1Cl	-3	0	4	-6	18	2
CCC[N+]1(CC#CCC(c2ccccc2)c2ccccc2)CCCCC1	20	34	105*	64*	49	-1
Nc1n[nH]c(-c2cccc([N+](=O)[O-])c2)n1	93*	-18	6	10	-2	-9
Cc1cc(C(=O)N2CCN(c3ccccc3Cl)CC2)c(C)o1	nt	-20	2	nt	-22	nt
C=CC[C@@H](CC(=O)N(CCO)Cc1ccccc1)C(=O)N[C@H](COC(=O)[C@@H](CC=C)Cc1ccc(F)cc1)c1ccccc1	nt	-10	-11	nt	44	nt
Cc1onc(-c2ccccc2)c1C(=O)NC(=S)NNC(=O)c1cccnc1	100*	19	1	-18	9	23
COc1ccc(CCNc2nc(C)nc3c2nnn3Cc2ccccc2)cc1OC	17	-24	9	9	21	-3
CCN(CC)S(=O)(=O)c1cccc(-c2nnc(SCCCC(=O)c3ccccc3)o2)c1	4	-4	10	66*	22	7
Cc1ccc(NC(=O)/C=C/c2cccc(C(F)(F)F)c2)cc1	2	7	1	22	24	5
S=C(NC1CCCCC1)N1CCn2cccc2C1c1cccnc1 (stereo not given)	-20	-13	-3	55*	26	-6
CCCCCCCCCCCCN1[C@@H](CC(=O)O)c2cc(C(F)(F)F)ccc2S1(=O)=O	-9	104*	4	1	7	89*
Cc1c(N/N=C(\C#N)C(=O)c2ccc(Cl)cc2)c(=O)n(-c2ccccc2)n1C	17	26	76*	-5	nt	100*
CSCCC(NC(=O)c1cccc(C)c1)C(=O)OCN1C(=O)c2ccccc2C1=O (stereo not given)	3	-9	-3	-20	-5	8
O=C(c1ccc(C(F)(F)F)cc1)N1CCC(=O)N(C(COCc2ccc(C(F)(F)F)cc2)Cc2ccccc2)CC1 (stereo not given)	2	34	2	19	15	20
COc1ccc(C(=O)CSc2nc3ccccc3n2CC(=O)c2ccccc2)cc1	12	-4	-1	14	-27	0
Clc1ccc2nc(N3CCCCC3)[nH]c2c1	21	nt	-2	10	-175	1
C/C(CCN1CCc2nc(-c3ccccc3)c(-c3ccccc3)cc2C1)=N\O[C@@H](C)c1cc(-c2c(C)cc(C)cc2C)no1	-6	78*	35	28	33	8
COc1cc(Cl)ccc1OCc1cc(C(=O)NC(C)Cc2cccnc2)no1 (stereo not given)	11	-2	2	0	-30	-4
